The source made the active and inactive calls. The rule behind the calls is not given here.
How the values were obtained:
Vero = assay: Cytotoxicity against african green monkey Vero cells after 48 hrs by MTT assay; type: cell-based; details: chlorocebus sabaeus
How it was run: (§1)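 Cells seeded at 10,000 per well and exposed to increasing compound concentrations for 48 h. After a PBS wash, MTT (2.5 mg/mL) was added for 6 h at 37 °C, then detergent (10% NP-40, 4 mM HCl), and absorbance was read at 570 nm. LC50 is the concentration causing 50% cell death. Values are means of three independent experiments.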

HEK293 [1] = assay: Cytotoxicity against HEK293 cells after 48 hrs by MTT assay; type: functional; details: Homo sapiens, HEK293, 48 h; read-out: LC50 (the source's name); how it was run: as §1
[2] = Retention time of the compound by HPLC method; type: physicochemical
HEK293 [3] = assay: Induction of apoptosis in HEK293 cells at 20 uM after 48 hrs by propidium iodide staining based flow cytometry (reference value: 24.26 +/- 0.8%); type: functional, Homo sapiens
HEK293 [4] = assay: Induction of cell cycle arrest in HEK293 cells assessed as accumulation at G2/M phase at 10 uM after 48 hrs by propidium iodide staining based flow cytometry (reference value: 2.63 +/- 0.7%); type: functional, Homo sapiens
HEK293 [5] = assay: Induction of apoptosis in HEK293 cells at 10 uM after 48 hrs by propidium iodide staining based flow cytometry (reference value: 24.26 +/- 0.8%); type: functional, Homo sapiens
HEK293 [6] = assay: Induction of cell cycle arrest in HEK293 cells assessed as accumulation at G1 phase at 20 uM after 48 hrs by propidium iodide staining based flow cytometry (reference value: 53.21 +/- 0.8%); type: functional, Homo sapiens
HEK293 [7] = assay: Induction of apoptosis in HEK293 cells assessed as apoptotic nuclei formation at 10 uM after 48 hrs by DAPI staining based fluorescence microscopy; type: functional, cell-based; details: Homo sapiens
HEK293 [8] = assay: Induction of apoptosis in HEK293 cells at 5 uM after 48 hrs by propidium iodide staining based flow cytometry (reference value: 24.26 +/- 0.8%); type: functional, Homo sapiens
HEK293 [9] = assay: Induction of cell death in HEK293 cells at 15 to 20 uM after 48 hrs by DAPI staining based fluorescence microscopy; type: functional; details: Homo sapiens
HEK293 [10] = assay: Increase in Bax expression in p53 deficient HEK293 cells at LC50 level after 48 hrs by Western blot method; type: functional, cell-based; details: Homo sapiens
HEK293 [11] = assay: Increase in PARP cleavage in HEK293 cells at LC50 level after 48 hrs by Western blot method; type: functional, cell-based; details: Homo sapiens
HEK293 [12] = assay: Induction of cell cycle arrest in HEK293 cells assessed as accumulation at S phase at 5 uM after 48 hrs by propidium iodide staining based flow cytometry (reference value: 19.9 +/- 0.5%); type: functional, Homo sapiens
HEK293 [13] = assay: Induction of apoptosis in HEK293 cells at 20 uM after 48 hrs by propidium iodide staining based flow cytometry relative to untreated control; type: functional, Homo sapiens
HEK293 [14] = assay: Induction of apoptosis in HEK293 cells at 5 to 20 uM after 48 hrs by DAPI staining based fluorescence microscopy; type: functional, cell-based; details: Homo sapiens
HEK293 [15] = assay: Reduction in Bcl-xL expression in HEK293 cells at LC50 level after 48 hrs by Western blot method; type: functional, cell-based; details: Homo sapiens
HEK293 [16] = assay: Reduction in Bcl-xL expression in p53 deficient HEK293 cells at LC50 level after 48 hrs by Western blot method; type: functional, cell-based; details: Homo sapiens
HEK293 [17] = assay: Increase in caspase-3 expression in HEK293 cells at LC50 level after 48 hrs by immunocytochemistry; type: functional, cell-based; details: Homo sapiens
[18] = Cytotoxicity against human MCF10A cells after 48 hrs by MTT assay; type: cell-based; details: mcf-10a; how it was run: as §1
HEK293 [19] = assay: Induction of apoptosis in HEK293 cells at 15 uM after 48 hrs by propidium iodide staining based flow cytometry (reference value: 24.26 +/- 0.8%); type: functional, Homo sapiens
HEK293 [20] = assay: Increase in p53 expression in HEK293 cells at LC50 level after 48 hrs by Western blot method; type: functional, cell-based; details: Homo sapiens
HEK293 [21] = assay: Induction of cell cycle arrest in HEK293 cells assessed as accumulation at G2/M phase at 5 uM after 48 hrs by propidium iodide staining based flow cytometry (reference value: 2.63 +/- 0.7%); type: functional, Homo sapiens
[22] = biological target: T1, Nuclear factor NF-kappa-B complex (Homo sapiens) (UniProt Q00653+P19838+Q04206); assay: Inhibition of NFkappaB (unknown origin) expressed in HEK293 cells assessed as reduction in transcriptional activity after 48 hrs by luciferase reporter gene assay; type: cell-based
T1 sequence (P19838 whole entry, looked up): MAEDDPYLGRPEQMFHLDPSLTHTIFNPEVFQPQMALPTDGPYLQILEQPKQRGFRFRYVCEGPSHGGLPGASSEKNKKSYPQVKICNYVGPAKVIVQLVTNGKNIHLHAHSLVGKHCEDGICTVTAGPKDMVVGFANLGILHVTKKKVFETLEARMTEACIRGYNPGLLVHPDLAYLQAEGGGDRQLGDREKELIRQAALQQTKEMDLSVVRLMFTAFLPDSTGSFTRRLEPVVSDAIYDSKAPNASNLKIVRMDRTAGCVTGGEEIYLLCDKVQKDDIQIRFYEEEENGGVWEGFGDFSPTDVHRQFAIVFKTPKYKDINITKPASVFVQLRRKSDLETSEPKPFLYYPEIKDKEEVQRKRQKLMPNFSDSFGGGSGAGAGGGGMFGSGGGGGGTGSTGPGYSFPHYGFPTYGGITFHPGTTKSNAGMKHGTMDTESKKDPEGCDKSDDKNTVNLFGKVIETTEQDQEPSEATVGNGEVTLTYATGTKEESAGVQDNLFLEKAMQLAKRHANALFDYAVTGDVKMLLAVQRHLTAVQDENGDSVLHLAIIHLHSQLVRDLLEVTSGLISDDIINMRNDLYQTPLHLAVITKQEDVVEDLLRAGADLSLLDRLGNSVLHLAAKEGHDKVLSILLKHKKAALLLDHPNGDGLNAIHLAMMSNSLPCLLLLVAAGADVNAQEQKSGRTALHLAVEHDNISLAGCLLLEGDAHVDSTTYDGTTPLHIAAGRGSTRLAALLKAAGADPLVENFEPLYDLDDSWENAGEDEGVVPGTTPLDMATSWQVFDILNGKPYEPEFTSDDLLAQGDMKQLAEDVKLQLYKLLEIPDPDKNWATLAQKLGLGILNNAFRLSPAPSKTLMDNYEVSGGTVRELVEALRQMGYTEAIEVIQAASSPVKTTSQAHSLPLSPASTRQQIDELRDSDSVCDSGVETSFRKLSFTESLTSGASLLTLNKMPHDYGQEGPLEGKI
T1 sequence (Q00653 whole entry, looked up): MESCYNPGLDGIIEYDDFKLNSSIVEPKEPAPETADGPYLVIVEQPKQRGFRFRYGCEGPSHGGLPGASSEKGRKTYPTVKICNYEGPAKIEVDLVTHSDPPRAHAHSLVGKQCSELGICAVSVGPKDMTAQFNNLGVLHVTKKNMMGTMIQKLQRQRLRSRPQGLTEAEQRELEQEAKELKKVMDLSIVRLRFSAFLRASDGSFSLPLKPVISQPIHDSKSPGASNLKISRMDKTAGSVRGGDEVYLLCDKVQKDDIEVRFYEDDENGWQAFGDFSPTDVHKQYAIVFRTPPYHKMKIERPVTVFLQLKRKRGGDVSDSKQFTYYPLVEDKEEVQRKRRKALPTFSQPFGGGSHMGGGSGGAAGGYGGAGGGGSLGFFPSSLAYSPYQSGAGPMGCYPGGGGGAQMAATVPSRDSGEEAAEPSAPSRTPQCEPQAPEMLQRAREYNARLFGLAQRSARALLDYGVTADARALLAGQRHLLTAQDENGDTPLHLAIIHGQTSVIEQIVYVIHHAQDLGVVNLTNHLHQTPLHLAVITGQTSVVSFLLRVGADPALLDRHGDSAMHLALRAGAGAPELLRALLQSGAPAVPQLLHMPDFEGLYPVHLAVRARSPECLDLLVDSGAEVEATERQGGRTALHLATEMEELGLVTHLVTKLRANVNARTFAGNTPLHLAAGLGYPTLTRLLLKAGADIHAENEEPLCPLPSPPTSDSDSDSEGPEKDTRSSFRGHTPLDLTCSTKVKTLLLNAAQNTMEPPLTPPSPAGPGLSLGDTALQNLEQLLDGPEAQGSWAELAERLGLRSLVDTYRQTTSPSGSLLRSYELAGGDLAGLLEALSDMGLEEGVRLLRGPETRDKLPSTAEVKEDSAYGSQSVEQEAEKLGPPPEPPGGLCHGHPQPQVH
T1 sequence (Q04206 whole entry, looked up): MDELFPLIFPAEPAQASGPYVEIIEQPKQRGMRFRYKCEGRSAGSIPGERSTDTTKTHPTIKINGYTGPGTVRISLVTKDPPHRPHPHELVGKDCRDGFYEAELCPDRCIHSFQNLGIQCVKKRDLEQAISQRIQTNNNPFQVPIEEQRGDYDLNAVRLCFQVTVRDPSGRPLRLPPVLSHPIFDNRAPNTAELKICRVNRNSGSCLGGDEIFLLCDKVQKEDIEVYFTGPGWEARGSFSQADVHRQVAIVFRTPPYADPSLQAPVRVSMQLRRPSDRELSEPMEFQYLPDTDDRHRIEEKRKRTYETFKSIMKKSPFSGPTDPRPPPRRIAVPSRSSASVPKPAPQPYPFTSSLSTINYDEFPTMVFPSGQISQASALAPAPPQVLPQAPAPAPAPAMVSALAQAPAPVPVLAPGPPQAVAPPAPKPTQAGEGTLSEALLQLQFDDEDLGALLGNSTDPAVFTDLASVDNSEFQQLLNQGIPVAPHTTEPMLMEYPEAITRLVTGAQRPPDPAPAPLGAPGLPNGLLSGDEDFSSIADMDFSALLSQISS
How it was run: (§2)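 HEK-293 at 70% confluence transfected by calcium phosphate with NF-kB luciferase ([…]) and b-Gal ([…]) plasmids, 6–8 h, then fresh serum medium 12 h; treated 48 h, lysed, luciferase read and normalized to b-galactosidase. Three independent experiments.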

HEK293 [23] = assay: Induction of cell cycle arrest in HEK293 cells assessed as accumulation at G1 phase at 15 uM after 48 hrs by propidium iodide staining based flow cytometry (reference value: 53.21 +/- 0.8%); type: functional, Homo sapiens
HEK293 [24] = assay: Reduction in NFkappaB expression in p53 deficient HEK293 cells at LC50 level after 48 hrs by Western blot method; type: functional, cell-based; details: Homo sapiens
HEK293 [25] = assay: Increase in Bax expression in HEK293 cells at LC50 level after 48 hrs by Western blot method; type: functional, cell-based; details: Homo sapiens
HEK293 [26] = assay: Induction of cell cycle arrest in HEK293 cells assessed as accumulation at G2/M phase at 15 uM after 48 hrs by propidium iodide staining based flow cytometry (reference value: 2.63 +/- 0.7%); type: functional, Homo sapiens
HEK293 [27] = assay: Increase in PARP cleavage in p53 deficient HEK293 cells at LC50 level after 48 hrs by Western blot method; type: functional, cell-based; details: Homo sapiens
[28] = Binding affinity to GC-28 DNA (unknown origin) minor groove by DAPI staining based spectrophotometry
How it was run: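 DAPI–DNA complex fluorescence read at 460 nm emission band; test compound added to the preformed complex and loss of fluorescence followed.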

HEK293 [29] = assay: Induction of cell cycle arrest in HEK293 cells assessed as accumulation at G1 phase at 5 uM after 48 hrs by propidium iodide staining based flow cytometry (reference value: 53.21 +/- 0.8%); type: functional, Homo sapiens
HEK293 [30] = assay: Induction of cell cycle arrest in HEK293 cells assessed as accumulation at G1 phase at 10 uM after 48 hrs by propidium iodide staining based flow cytometry (reference value: 53.21 +/- 0.8%); type: functional, Homo sapiens
HEK293 [31] = assay: Induction of cell cycle arrest in HEK293 cells assessed as accumulation at S phase at 15 uM after 48 hrs by propidium iodide staining based flow cytometry (reference value: 19.9 +/- 0.5%); type: functional, Homo sapiens
[32] = biological target: T1, Nuclear factor NF-kappa-B complex (Homo sapiens); assay: Inhibition of NFkappaB (unknown origin) expressed in HEK293 cells assessed as reduction in transcriptional activity at 10 uM after 48 hrs by luciferase reporter gene assay; type: cell-based; how it was run: as §2
HEK293 [33] = assay: Induction of cell cycle arrest in HEK293 cells assessed as accumulation at G2/M phase at 20 uM after 48 hrs by propidium iodide staining based flow cytometry (reference value: 2.63 +/- 0.7%); type: functional, Homo sapiens
HEK293 [34] = assay: Increase in p53 expression in p53 deficient HEK293 cells at LC50 level after 48 hrs by Western blot method; type: functional, cell-based; details: Homo sapiens
HEK293 [35] = assay: Induction of cell cycle arrest in HEK293 cells assessed as accumulation at S phase at 20 uM after 48 hrs by propidium iodide staining based flow cytometry (reference value: 19.9 +/- 0.5%); type: functional, Homo sapiens
HEK293 [36] = assay: Induction of cell cycle arrest in HEK293 cells assessed as accumulation at S phase at 10 uM after 48 hrs by propidium iodide staining based flow cytometry (reference value: 19.9 +/- 0.5%); type: functional, Homo sapiens
MCF7 = assay: Cytotoxicity against human MCF7 cells after 48 hrs by MTT assay; type: functional; details: MCF7, 48 h, read-out: LC50 (the source's name); how it was run: as §1
HEK293 [37] = assay: Reduction in NFkappaB expression in HEK293 cells at LC50 level after 48 hrs by Western blot method; type: functional, cell-based; details: Homo sapiens

C[C@]1(CO)[C@H]2CC[C@]3(CO3)[C@@H](C/C=C3/C(=O)OC[C@H]3OC(=O)CBr)[C@]2(C)CC[C@H]1O
LC50 (Vero): 32 µM
CC50 (HEK293 [1]): 24 µM
Retention_time [2]: 27.2 min

C[C@]1(CO)[C@H]2CC[C@@]3(CO3)[C@@H](C/C=C3/C(=O)OC[C@H]3OC(=O)CI)[C@]2(C)CC[C@H]1O
Activity (HEK293 [3]): 92.93%
Activity (HEK293 [4]): 1.41%
Activity (HEK293 [5]): 77.99%
Activity (HEK293 [6]): 5.37%
Activity (HEK293 [7]): Active
Activity (HEK293 [8]): 62.05%
Activity (HEK293 [9]): Active
Activity (HEK293 [10]): inactive
Activity (HEK293 [11]): Active
Activity (HEK293 [12]): 9.87%
fold change (FC) (HEK293 [13]): >6
Activity (HEK293 [14]): Dose-dependent effect
Activity (HEK293 [15]): Active
Activity (HEK293 [16]): inactive
Activity (HEK293 [17]): Active
LC50 [18]: > 40 µM
Activity (HEK293 [19]): 79.55%
LC50 (Vero): 30 µM
Activity (HEK293 [20]): Active
Activity (HEK293 [21]): 2.7%
CC50 (HEK293 [1]): 12 µM
inhibition [22]: Dose-dependent effect
Activity (HEK293 [23]): 14.98%
Activity (HEK293 [24]): inactive
Retention_time [2]: 31.4 min
Activity (HEK293 [25]): Active
Activity (HEK293 [26]): 1.31%
Activity (HEK293 [27]): inactive
Activity [28]: Active
Activity (HEK293 [29]): 25.38%
Activity (HEK293 [30]): 15.61%
Activity (HEK293 [31]): 4.63%
fold change (FC) [32]: 5
Activity (HEK293 [33]): 0.52%
Activity (HEK293 [34]): inactive
Activity (HEK293 [35]): 1.18%
Activity (HEK293 [36]): 4.98%
CC50 (MCF7): 7 µM
Activity (HEK293 [37]): Active

C=C1CC[C@@H]2[C@]3(C)COC(C)(C)O[C@@H]3CC[C@@]2(C)[C@@H]1C/C=C1/C(=O)OC[C@H]1OC(=O)CCl
LC50 (Vero): 42 µM
CC50 (HEK293 [1]): 19 µM

C=C1CC[C@@H]2[C@](C)(CO)[C@H](O)CC[C@@]2(C)[C@@H]1C/C=C1/C(=O)OC[C@H]1OC(=O)CCl
LC50 (Vero): 25 µM
CC50 (HEK293 [1]): 20 µM
Retention_time [2]: 23.2 min

C=C1CC[C@@H]2[C@](C)(CO)[C@H](O)CC[C@@]2(C)[C@@H]1C/C=C1/C(=O)OC[C@H]1O [ANDROGRAPHOLIDE]
Activity (HEK293 [10]): inactive
Activity (HEK293 [11]): Active
Activity (HEK293 [15]): Active
Activity (HEK293 [16]): inactive
Activity (HEK293 [17]): Active
LC50 [18]: > 40 µM
LC50 (Vero): < 40 µM
Activity (HEK293 [20]): Active
CC50 (HEK293 [1]): 25 µM
Activity (HEK293 [24]): inactive
Activity (HEK293 [25]): Active
Activity (HEK293 [27]): inactive
Activity (HEK293 [34]): inactive
CC50 (MCF7): 16 µM
Activity (HEK293 [37]): Active

C=C1CC[C@@H]2[C@](C)(CO)[C@H](O)CC[C@@]2(C)[C@@H]1C/C=C1/C(=O)OC[C@H]1OC(=O)CBr
Activity (HEK293 [3]): 88.84%
Activity (HEK293 [4]): 2.82%
Activity (HEK293 [5]): 67.33%
Activity (HEK293 [6]): 9.01%
Activity (HEK293 [7]): Active
Activity (HEK293 [8]): 60.44%
Activity (HEK293 [9]): Active
Activity (HEK293 [10]): inactive
Activity (HEK293 [11]): Active
Activity (HEK293 [12]): 10.44%
fold change (FC) (HEK293 [13]): >4
Activity (HEK293 [14]): Dose-dependent effect
Activity (HEK293 [15]): Active
Activity (HEK293 [16]): inactive
Activity (HEK293 [17]): Active
LC50 [18]: > 40 µM
Activity (HEK293 [19]): 76.62%
LC50 (Vero): 45 µM
Activity (HEK293 [20]): Active
Activity (HEK293 [21]): 3.96%
CC50 (HEK293 [1]): 12 µM
inhibition [22]: Dose-dependent effect
Activity (HEK293 [23]): 14.98%
Activity (HEK293 [24]): inactive
Retention_time [2]: 24.5 min
Activity (HEK293 [25]): Active
Activity (HEK293 [26]): 1.71%
Activity (HEK293 [27]): inactive
Activity [28]: Active
Activity (HEK293 [29]): 25.16%
Activity (HEK293 [30]): 19.57%
Activity (HEK293 [31]): 6.69%
fold change (FC) [32]: 5
Activity (HEK293 [33]): 0.58%
Activity (HEK293 [34]): inactive
Activity (HEK293 [35]): 1.57%
Activity (HEK293 [36]): 10.28%
CC50 (MCF7): 8.4 µM
Activity (HEK293 [37]): Active

C[C@]1(CO)[C@H]2CC[C@@]3(CO3)[C@@H](C/C=C3/C(=O)OC[C@H]3OC(=O)CBr)[C@]2(C)CC[C@H]1O
LC50 (Vero): 29 µM
CC50 (HEK293 [1]): 16 µM
Retention_time [2]: 27.8 min

Source: ChEMBL document CHEMBL3352171, “Synthesis and biological evaluation of andrographolide analogues as anti-cancer agents” (Eur J Med Chem, 2014)
